Active and inactive are the calls of the source. The calls are words filed in the database; no cut-off is given here.
Test system: Erythrocyte
Assay: (§1) Antioxidant activity assessed as inhibition of AAPH-induced hemolysis in rat RBC after 3 hrs
Assay type: functional, cell-based
Conditions: not given
Outline: (§2)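 Rat blood drawn from abdominal aorta; RBC separated by centrifugation (2500 rpm, 10 min), washed three times with five volumes PBS pH 7.4. 2 mL RBC suspension mixed with 2 mL PBS containing varying glycoside amounts, then 1 mL of 400 mM AAPH in PBS; shaken at 37 °C for 3 h. Diluted with 8 mL PBS, centrifuged, supernatant A540 read; % inhibition versus control.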

Row | Structure (SMILES) | Activity
1 | CC(C)=CCC/C(C)=C/CO[C@@H]1O[C@H](COC(=O)/C=C/c2ccc(O)cc2)[C@@H](O)[C@H](O[C@@H]2O[C@@H](C)[C@H](O)[C@@H](O)[C@H]2O)[C@H]1O | inactive
2 | CC(C)=CCC/C(C)=C/CO[C@@H]1O[C@H](CO)[C@@H](OC(=O)/C=C/c2ccc(O)cc2)[C@H](O[C@@H]2O[C@@H](C)[C@H](O)[C@@H](O)[C@H]2O)[C@H]1O | inactive
3 | C=C(C)C(=O)CC/C(C)=C/CO[C@@H]1O[C@H](CO)[C@@H](OC(=O)/C=C/c2ccc(O)cc2)[C@H](O[C@@H]2O[C@@H](C)[C@H](O)[C@@H](O)[C@H]2O)[C@H]1O | inactive

Test system: not listed separately
Assay: as §1
Assay type: functional, cell-based
Conditions: erythrocyte
Outline: as §2

Row | Structure (SMILES) | IC50
4 | C[C@@H]1O[C@@H](O[C@@H]2[C@@H](O)[C@@H](O)[C@H](O[C@@H]3[C@@H](O)[C@H](OCCc4ccc(O)cc4)O[C@H](CO)[C@H]3OC(=O)/C=C/c3ccc(O)c(O)c3)O[C@H]2C)[C@H](O)[C@H](O)[C@H]1O [LIGUROBUSTOSIDE N] | 21.8 µM
5 | C[C@@H]1O[C@@H](O[C@@H]2[C@@H](O)[C@H](OCCc3ccc(O)c(O)c3)O[C@H](CO)[C@H]2OC(=O)/C=C/c2ccc(O)c(O)c2)[C@H](O)[C@H](O)[C@H]1O [ACETOSIDE] | 28 µM
6 | O=c1cc(-c2ccc(O)cc2)oc2cc(O[C@@H]3O[C@H](CO)[C@@H](O)[C@H](O)[C@H]3O)cc(O)c12 [APIGETRIN] | 88.4 µM
7 | C[C@@H]1O[C@@H](O[C@H]2[C@H](Oc3cc(O)c4c(=O)cc(-c5ccc(O)cc5)oc4c3)O[C@H](CO)[C@@H](O)[C@@H]2O)[C@H](O)[C@H](O)[C@H]1O [RHOIFOLIN] | 95.9 µM
8 | C[C@@H]1O[C@@H](O[C@@H]2[C@@H](O)[C@H](OCCc3ccc(O)cc3)O[C@H](CO)[C@H]2OC(=O)/C=C/c2ccc(O)cc2)[C@H](O)[C@H](O)[C@H]1O [OSMANTHUSIDE B] | 160 µM
9 | Cc1c(C)c2c(c(C)c1O)CCC(C)(C(=O)O)O2 (centres undefined) [TROLOX] | 101 µM
10 | C[C@@H]1O[C@@H](O[C@@H]2[C@@H](O)[C@H](OCCc3ccc(O)cc3)O[C@H](COC(=O)/C=C/c3ccc(O)cc3)[C@H]2O)[C@H](O)[C@H](O)[C@H]1O [OSMANTHUSIDE B6] | 91.7 µM
11 | C[C@@H]1O[C@@H](O[C@@H]2[C@@H](O)[C@@H](O)[C@H](O[C@@H]3[C@@H](O)[C@H](OCCc4ccc(O)cc4)O[C@H](CO)[C@H]3OC(=O)/C=C/c3ccc(O)cc3)O[C@H]2C)[C@H](O)[C@H](O)[C@H]1O [LIGUPURPUROSIDE B] | 80.4 µM
12 | C[C@@H]1O[C@@H](O[C@@H]2[C@@H](O)[C@@H](O)[C@H](O[C@@H]3[C@@H](O)[C@H](OCCc4ccc(O)c(O)c4)O[C@H](CO)[C@H]3OC(=O)/C=C/c3ccc(O)c(O)c3)O[C@H]2C)[C@H](O)[C@H](O)[C@H]1O [LIGUPURPUROSIDE A] | 26.3 µM
13 | C[C@@H]1O[C@@H](O[C@@H]2[C@@H](O)[C@@H](O)[C@H](O[C@@H]3[C@@H](O)[C@H](OCCc4ccc(O)cc4)O[C@H](CO)[C@H]3O)O[C@H]2C)[C@H](O)[C@H](O)[C@H]1O [LIGUROBUSTOSIDE M] | 134 µM
14 | C/C(=C\CO[C@@H]1O[C@H](CO)[C@@H](OC(=O)/C=C/c2ccc(O)cc2)[C@H](O[C@@H]2O[C@@H](C)[C@H](O)[C@@H](O)[C@H]2O)[C@H]1O)C/C=C\C(C)(C)O [LIGUROBUSTOSIDE I] | 340 µM

Source: ChEMBL document CHEMBL1146538, “Antioxidative glycosides from the leaves of Ligustrum robustum” (J Nat Prod, 2003)
